Hits are enriched below; roughly 2.3% of the tested compounds scored in any of these assays.
TRPC4 PAM = allosterically enhances the mouse TRPC4 cation channel | B-score at 10 µM | HEK293 TRPC4beta/mu-opioid, DAMGO EC20, Fluo-4 Ca2+ flux; active compounds read high | 0.42% of 310,000 active;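 active means B-score of calcium response area above 5 SD of library B-scores, with initial fluorescence ratio within 5 SD of library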;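 further: B-score of integrated fluorescence ratio over time as area under calcium response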
TRPC6 activator = activates the mouse TRPC6 cation channel. AID 2550. HEK293-TRPC6 membrane potential dye fluorescence; active compounds read high. Q61143. 0.13% of 310,000 active. B-score at 10 µM;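 active means B-score of the integrated fluorescence ratio above library mean plus 3 SD, and starting fluorescence ratio within library mean plus 5 SD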;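 further: higher score means more depolarization so channel activation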
TRPC4 act = activators of mouse TRPC4 channel; Q9QUQ5; HEK293 TRPC4beta/mu-opioid, Fluo4 calcium fluorescence; active compounds read high; B-score at 10 µM; 0.49% of 310,000 active;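 active means B-score above 5 SD of library B-scores, and initial fluorescence ratio not above library mean plus 5 SD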;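 further: positive B-score marks a calcium rise read as TRPC4 activation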
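Assay system: HEK293 stable line with TRPC4beta plus mu-opioid receptor; schedule: 45 min room-temperature Fluo4 loading, 110 s read; technique: kinetic Fluo4 calcium fluorescence; evaluation: integrated baseline-normalised fluorescence ratio, converted to per-well B score; controls: buffer (low) and maximal DAMGO (high)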
TRPC6 inhibitor = inhibitors of mouse TRPC6 channel; Q61143; HEK293-TRPC6, membrane potential dye, ACh-evoked depolarization; active compounds read low; B-score at 10 µM; 1.1% of 310,000 active; AID 2553;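 active means B-score under library mean minus 3 SD, initial fluorescence not abnormally high, positive integrated signal ratio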;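 further: B-score derived from integrated fluorescence ratio over the kinetic read; more negative B-score means stronger inhibition of depolarization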
TRPC4 block = TRPC4 (mouse) channel inhibition; Q9QUQ5; HEK293 TRPC4beta/mu-opioid, DAMGO-evoked Fluo4 calcium flux; active compounds read low; B-score at 10 µM; 0.39% of 300,000 active;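 active means B-score over 3 SD under the library average, no early fluorescence shift, positive overall ratio signal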
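Material: HEK293 cells with stable TRPC4beta plus mu-opioid receptor expression / Probe or stimulus: DAMGO in two steps, submaximal then maximal / Compound: single concentration per test compound / Technique: kinetic Fluo4 fluorescence imaging of calcium influx / Read-out: per-well B score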
The depositor's hits bear a star; i = inactive.

SMILES	TRPC4 PAM	TRPC6 activator	TRPC4 act	TRPC6 inhibitor	TRPC4 block
N=C(N)SCc1cn(-c2ccccc2)nc1-c1ccc(Br)cc1	i	i	71*	i	i
OCCNCc1cccc(OCc2ccc(Cl)cc2)c1	i	i	i	i	i
Cc1ccc(-n2cc(CN3CCC(O)(c4ccccn4)CC3)c(-c3ccc(F)cc3)n2)cc1	i	i	77*	i	i
Clc1ccc(CN2C3=NCCCN3c3ccccc32)cc1	i	i	i	i	i
COc1ccc(-c2nnc3sc(-c4ccccn4)nn23)cc1	i	i	i	i	i
Cc1cc(NC(=O)COC(=O)CCS(=O)(=O)c2cc(Cl)ccc2Cl)no1	i	i	i	i	i
CCN(CC1COc2ccccc2O1)C(=S)NCCCN(C)C (centres undefined)	12*	i	i	i	i
CCOC(=O)c1csc(NC(=O)CN2CCN(C)CC2)n1	i	i	i	i	i
Cc1ccc(NC(=O)NCc2ccccn2)cc1Cl	i	i	i	i	i
COCCN(CCOC)C(=O)c1cc2sc3ccccc3c2s1	13*	i	i	i	i
CCOC(=O)C1CCCN(CCC(=O)Nc2cccc(F)c2)C1 (centres undefined)	i	i	i	i	i
CC1=NN(C(=O)COc2ccc(C)c(C)c2)C(O)(c2ccc(Cl)cc2)C1 (centres undefined)	22*	i	i	i	i
CC(=O)N1CC(=O)N=C1SCC(=O)Nc1nc(-c2ccccc2)c(-c2ccccc2)s1	i	i	i	i	i
CCC(=O)c1cn(CC(=O)Nc2ccc(C)cc2C)c2ccccc12	i	i	i	i	i
CC(=O)OCC1O[C@@H](O[C@@H]2C[C@H]3C(C)(C)[C@H](OC(C)=O)CC[C@]3(C)[C@H]3CC[C@]45C[C@]4(CC[C@H]5[C@@H](C)C[C@@H](O)[C@H](O)C(C)(C)O)[C@@]32C)[C@H](O)[C@@H](O)[C@@H]1O (some centres undefined)	i	i	110*	i	i
CN1CCN(CC(=O)N2c3ccccc3C(=O)Nc3cccnc32)CC1	i	i	i	-6*	i
O=C(O)c1ccc(Cl)cc1Nc1nc2cc(Cl)ccc2o1	i	i	i	i	-6*
Nc1[nH]n2c(=O)cc(-c3ccccc3)nc2c1N=Nc1ccc(S(N)(=O)=O)cc1	i	i	i	i	i
CCCc1cc(C(=O)Cc2ccc(F)cc2)c(O)cc1O	i	i	i	i	i
COC(=O)c1sc(NC(=O)c2cc(-c3ccccc3)nc3ccccc23)c(C#N)c1C	13*	i	i	i	i
Cc1ccc(-c2cc(C(=O)N3CCC(C)CC3)c3ccccc3n2)cc1	12*	i	i	i	i
O=C(NCCNC(=O)c1cc(Cl)ccc1Cl)c1ccco1	i	i	i	i	i
Cc1ccc(N2C(=O)C(Cl)=C(N3CCOCC3)C2=O)c(C)c1	i	i	i	i	i
NC(=O)c1sc2nnc(-c3ccccc3)c(-c3ccccc3)c2c1N	i	i	i	i	i
Cc1sc2ncnc(NCC(c3ccccc3)N(C)C)c2c1C (centres undefined)	i	i	218*	i	i
SMILES	TRPC4 PAM	TRPC6 activator	TRPC4 act	TRPC6 inhibitor	TRPC4 block
COCCNC(=O)C(c1ccccc1)N(Cc1cccs1)C(=O)Cn1nnc2ccccc21 (centres undefined)	i	i	i	i	i
O=C(c1ccc(COc2ccccc2Br)cc1)N1CCCCCC1	12*	i	i	i	i
COc1ccc(NC(C)=O)cc1NC(C)C(=O)Nc1cc(C(F)(F)F)ccc1N1CCOCC1 (centres undefined)	27*	i	i	i	i
Cc1cc(C)n(-c2cccc(F)n2)n1	i	i	i	i	i
Cc1cc(Cl)c(Cl)cc1S(=O)(=O)NCCCn1ccnc1	11*	i	i	i	i
CN1CCC(NC(=O)c2ccncc2)CC1	i	i	i	i	i
Cc1ccc(-n2nc(C)cc2Nc2ncc(Cl)cc2Cl)cc1	i	i	i	i	i
Nc1c2c(nc3ccc(Br)cc13)N(Cc1ccccc1)CC2	i	i	i	i	i
O=[N+]([O-])c1cc(Cl)ccc1N1CCN(c2ccccc2O)CC1	12*	i	i	i	i
COc1ccc(/C=N/NC(=O)c2ccc(F)cc2)cc1CN1CCc2cc(OC)c(OC)cc2C1C (centres undefined)	i	i	i	i	-6*
O=C(c1cc(-c2ccc(Cl)cc2)n[nH]1)N1CCN(C(=O)c2ccco2)CC1	i	i	i	i	i
CNC[C@H](O)c1ccc(O)c(O)c1	i	i	i	i	i
CC(NCC(O)COCCC12CC3CC(CC(C3)C1)C2)c1ccccc1 (centres undefined)	i	i	83*	i	i
c1ccc(Cn2c(NCc3ccco3)nc3ccccc32)cc1	i	i	i	i	-6*
CCC(C(=O)O)N1C(=O)c2ccccc2C1=O (centres undefined)	i	i	i	i	i
COc1ccc(OCC(O)CN2CCC(CN3C(=O)c4cccc5cccc(c45)C3=O)CC2)cc1 (centres undefined)	i	i	i	i	i
S=c1[nH]nc(-c2ccncc2)n1/N=C/C(Cl)=C\c1ccccc1	12*	i	i	i	i
Cc1ccc(N(CC(=O)NCC2CCCO2)C(=O)CCC(=O)Nc2nccs2)cc1 (centres undefined)	i	i	i	i	i
COC(=O)C1=C(CCc2ccccc2)NC(=O)NC1c1ccc(C#N)cc1 (centres undefined)	i	i	i	i	i
CN1CCN(c2ccc(Cl)cc2NC(=O)CC2OC(=O)c3ccccc32)CC1 (centres undefined)	23*	i	i	i	i
CCOc1ccc(C(=O)NCC(c2cccs2)N(C)C)cc1 (centres undefined)	i	i	50*	i	i
COc1ccc(CCN(C)CCC(=O)Nc2c(C)cc(C)cc2C)cc1OC	i	i	111*	i	i
COc1ccc(O)c(/C=C(\C#N)C(=O)Nc2ccccn2)c1	i	i	i	i	i
Cc1ccc(S(=O)(=O)/N=C2\C=C(Nc3cccc(C(=O)O)c3)C(=O)c3ccccc32)cc1	i	i	i	i	i
